Measured values: ChEMBL document CHEMBL3112482, “Nonclassical antifolates, part 5. Benzodiazepine analogs as a new class of DHFR inhibitors: synthesis, antitumor testing and molecular modeling study” (Eur J Med Chem, 2014)

Tests used:
[1] = Cytotoxicity against human non-small cell lung cancer cells at 10 uM after 48 hrs; format: functional; settings: Cancer cell lines; for CC50: read-out: LC50 (the source's name)
Procedure, shortened: (§1)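 Single-dose primary screen in the NCI 60 human tumour cell line panel, run at the NCI facility. The panel covers nine subpanels: leukaemia, non-small cell lung, colon, CNS, melanoma, ovarian, renal, prostate and breast. Read-out was percent growth of treated cells, shown as a mean graph and reported as percent growth inhibition.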

[2] = tested on: SW-620; assay: Growth inhibition of human SW620 cells at 10 uM after 48 hrs; format: functional; settings: SW-620, 48 h, read-out: GI
Procedure, shortened: (§2)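 NCI 60-cell-line disease-oriented human tumor panel, single-dose primary screen at 10 µM. Data given as mean-graph percent growth of treated cells, reported as percent growth inhibition (GI %).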

[3] = tested on: A498; assay: Growth inhibition of human A498 cells at 10 uM after 48 hrs; format: functional; settings: A498, 48 h, read-out: GI; procedure, shortened: as §1
[4] = tested on: NCI-H460; assay: Growth inhibition of human NCI-H460 cells at 10 uM after 48 hrs; format: functional; settings: NCI-H460, 48 h, read-out: GI; procedure, shortened: as §1
[5] = tested on: SK-MEL-2; assay: Growth inhibition of human SK-MEL-2 cells at 10 uM after 48 hrs; format: functional; settings: SK-MEL-2, 48 h, read-out: GI; procedure, shortened: as §2
[6] = tested on: NCI-H522; assay: Growth inhibition of human NCI-H522 cells at 10 uM after 48 hrs; format: functional; settings: NCI-H522, 48 h, read-out: GI; procedure, shortened: as §1
[7] = target: T1, Dihydrofolate reductase (Bos taurus, UniProt P00376); assay: Inhibition of bovine liver DHFR measured for every 1 min of 10 mins
T1 sequence (P00376 whole entry): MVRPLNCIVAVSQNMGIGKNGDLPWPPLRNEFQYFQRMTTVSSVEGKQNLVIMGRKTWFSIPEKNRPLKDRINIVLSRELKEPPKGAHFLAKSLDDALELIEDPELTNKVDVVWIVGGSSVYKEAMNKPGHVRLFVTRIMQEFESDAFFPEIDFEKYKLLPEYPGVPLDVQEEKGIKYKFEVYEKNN

[8] = tested on: M14; assay: Growth inhibition of human M14 cells at 10 uM after 48 hrs; format: functional; settings: M14, 48 h, read-out: GI; procedure, shortened: as §1
[9] = tested on: HCT-15; assay: Growth inhibition of human HCT15 cells at 10 uM after 48 hrs; format: functional; settings: HCT-15, 48 h, read-out: GI; procedure, shortened: as §1
[10] = Growth inhibition of human UACC257 cells at 10 uM after 48 hrs; format: functional; settings: UACC-257, 48 h, read-out: GI; procedure, shortened: as §2
[11] = tested on: U-251; assay: Growth inhibition of human U251 cells at 10 uM after 48 hrs; format: functional; settings: U-251, 48 h, read-out: GI; procedure, shortened: as §2
[12] = tested on: SF-295; assay: Growth inhibition of human SF295 cells at 10 uM after 48 hrs; format: functional; settings: SF-295, 48 h, read-out: GI; procedure, shortened: as §2
[13] = tested on: MDA-MB-468; assay: Growth inhibition of human MDA-MB-468 cells at 10 uM after 48 hrs; format: functional; settings: MDA-MB-468, 48 h, read-out: GI; procedure, shortened: as §1
[14] = Cytotoxicity against human prostate cancer cells at 10 uM after 48 hrs; format: functional; settings: Cancer cell lines
[15] = tested on: KM12; assay: Growth inhibition of human KM12 cells at 10 uM after 48 hrs; format: functional; settings: KM12, 48 h, read-out: GI; procedure, shortened: as §1
[16] = tested on: HOP-62; assay: Growth inhibition of human HOP62 cells at 10 uM after 48 hrs; format: functional; settings: HOP-62, 48 h, read-out: GI; procedure, shortened: as §1
[17] = tested on: HL-60(TB); assay: Growth inhibition of human HL-60(TB) cells at 10 uM after 48 hrs; format: functional; settings: HL-60, 48 h, read-out: GI
Procedure, shortened: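 NCI 60-cell-line human tumour panel covering nine subpanels (leukaemia, non-small cell lung, colon, CNS, melanoma, ovarian, renal, prostate, breast), run at the NCI facility. Primary screen tested a single dose of each compound. Read-out was percent growth of treated cells versus untreated cells, reported from the mean graph as percentage growth inhibition.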

[18] = tested on: UACC-62; assay: Growth inhibition of human UACC62 cells at 10 uM after 48 hrs; format: functional; settings: UACC-62, 48 h, read-out: GI; procedure, shortened: as §2
[19] = Cytotoxicity against human leukemia cells at 10 uM after 48 hrs; format: functional; settings: Leukemia cell
[20] = Cytotoxicity against human colon cancer cells at 10 uM after 48 hrs; format: functional; settings: Cancer cell lines; for CC50: read-out: LC50 (the source's name); procedure, shortened: as §1
[21] = tested on: IGROV-1; assay: Growth inhibition of human IGROV1 cells at 10 uM after 48 hrs; format: functional; settings: IGROV-1, 48 h, read-out: GI; procedure, shortened: as §1
[22] = tested on: LOX IMVI; assay: Growth inhibition of human LOXIMVI cells at 10 uM after 48 hrs; format: functional; settings: read-out: GI; procedure, shortened: as §1
[23] = Growth inhibition of human HCC2998 cells at 10 uM after 48 hrs; format: functional; settings: HCC 2998, 48 h, read-out: GI; procedure, shortened: as §1
[24] = tested on: RPMI-8226; assay: Growth inhibition of human RPMI8226 cells at 10 uM after 48 hrs; format: functional; settings: RPMI-8226, 48 h, read-out: GI; procedure, shortened: as §1
[25] = tested on: HCT-116; assay: Growth inhibition of human HCT116 cells at 10 uM after 48 hrs; format: functional; settings: HCT-116, 48 h, read-out: GI; procedure, shortened: as §1

SMILES | inhibition of growth at 10 µM [2] [%] | inhibition of growth at 10 µM [3] [%] | inhibition of growth at 10 µM [4] [%] | inhibition of growth at 10 µM [5] [%] | inhibition of growth at 10 µM [6] [%] | IC50 [7] [µM] | inhibition of growth at 10 µM [8] [%] | inhibition of growth at 10 µM [9] [%] | inhibition of growth at 10 µM [10] [%] | inhibition of growth at 10 µM [11] [%] | inhibition of growth at 10 µM [12] [%] | inhibition of growth at 10 µM [13] [%] | inhibition of growth at 10 µM [15] [%] | inhibition of growth at 10 µM [16] [%] | inhibition of growth at 10 µM [17] [%] | inhibition of growth at 10 µM [18] [%] | inhibition of growth at 10 µM [21] [%] | inhibition of growth at 10 µM [22] [%] | inhibition of growth at 10 µM [23] [%] | inhibition of growth at 10 µM [24] [%] | further results
Nc1nc2c(c(-c3ccc(Cl)cc3)n1)CCC/C2=C\c1ccc(Cl)cc1 | 81.1 | 45.3 | < 30 | < 30 | 81 | 17 | 89 | 41.7 | < 30 | 86.1 | 32.5 | 37.8 | 97.7 | < 30 | 35.2 | < 30 | < 30 |  |  |  | GI50 [1]: 15.2 µM; TGI [1]: 55.7 µM; CC50 [1]: 88.6 µM; GI50 [14]: 12.3 µM; LC50 [14]: 95 µM; TGI [14]: 51.2 µM; GI50 [19]: 7.8 µM; LC50 [19]: > 100 µM; TGI [19]: 61.1 µM; GI50 [20]: 4 µM; TGI [20]: 12.5 µM; CC50 [20]: 51.3 µM
Cc1nc2c(c(-c3ccc(Br)cc3)n1)CCC/C2=C\c1ccc(Br)cc1 | < 30 | < 30 | < 30 | < 30 | < 30 |  | < 30 | < 30 | < 30 | < 30 | < 30 | < 30 | < 30 | < 30 | < 30 | < 30 | < 30 | < 30 | < 30 | 73.7 | inhibition of growth at 10 µM [25]: 55.8%
Cc1nc2c(c(-c3ccc(Cl)cc3)n1)CCC/C2=C\c1ccc(Cl)cc1 | < 30 | < 30 | < 30 | < 30 | < 30 |  | 34.7 | < 30 | < 30 | 44 | < 30 | < 30 | 62 | < 30 | < 30 | < 30 | < 30 | 63.2 | 58.5 |  | 
COc1ccc(/C=C2\CCCc3c2nc(C)nc3-c2ccc(OC)cc2)cc1 | < 30 | < 30 | < 30 | < 30 | < 30 |  | < 30 | < 30 | < 30 | < 30 | < 30 | < 30 | < 30 | < 30 | < 30 | < 30 | < 30 | < 30 | < 30 | 50.1 | inhibition of growth at 10 µM [25]: < 30%
COc1ccc(/C=C2\CCCc3c2nc(N)nc3-c2ccc(OC)cc2)cc1 | < 30 | < 30 | < 30 | < 30 | < 30 | 18 | < 30 | < 30 | < 30 | < 30 | < 30 |  | < 30 | < 30 | 32.2 | 32.1 | < 30 | < 30 | < 30 | 42.3 | inhibition of growth at 10 µM [25]: < 30%
COc1ccc(/C=C2\CCCC3=C(c4ccc(OC)cc4)Nc4ccccc4N=C32)cc1 | < 30 | < 30 | < 30 | < 30 | 93.4 | 0.6 | < 30 | < 30 | < 30 | < 30 | < 30 | 56.4 | 72.5 | < 30 | < 30 | 32 | < 30 | 42.6 | < 30 | 74.3 | inhibition of growth at 10 µM [25]: 61.9%
Clc1ccc(/C=C2\CCCC3=C(c4ccc(Cl)cc4)Nc4ccccc4N=C32)cc1 | 58.6 | 32.8 | < 30 | < 30 | 80.1 | 0.3 | 70.9 | 36.4 | < 30 | 79.2 | < 30 | 40 | 82.7 | < 30 | < 30 | < 30 | < 30 |  | < 30 |  | GI50 [1]: 9 µM; TGI [1]: 35.2 µM; CC50 [1]: 81.3 µM; GI50 [14]: 5.1 µM; LC50 [14]: > 100 µM; TGI [14]: 61.9 µM; GI50 [19]: 4.1 µM; LC50 [19]: > 100 µM; TGI [19]: 49.4 µM; GI50 [20]: 2.4 µM; TGI [20]: 6.4 µM; CC50 [20]: 38.8 µM
COc1ccc(/C=C2\CCCc3c2nc(N)nc3-c2ccc(OC)c(OC)c2)cc1OC | 59.3 | < 30 | 35.4 | 43.2 | 83.3 | 14 | 42.7 | 64.1 | 53.8 | 62.2 | < 30 |  | 67.9 | 43 | 57.7 | 47.2 | 42.9 | 87.1 | < 30 | 84.8 | GI50 [1]: 22.1 µM; TGI [1]: 71.1 µM; CC50 [1]: 94.3 µM; inhibition of growth at 10 µM [25]: 92.1%; GI50 [14]: 5.1 µM; LC50 [14]: > 100 µM; TGI [14]: > 100 µM; GI50 [19]: 2.1 µM; LC50 [19]: > 100 µM; TGI [19]: 65.1 µM; GI50 [20]: 17.4 µM; TGI [20]: 75.8 µM; CC50 [20]: 89.8 µM
Nc1nc2c(c(-c3ccc(Br)cc3)n1)CCC/C2=C\c1ccc(Br)cc1 | < 30 | < 30 | < 30 | < 30 | 51.6 | 16 | 38.1 | < 30 | < 30 | 65.2 | < 30 | < 30 | 53 | < 30 | < 30 | < 30 | < 30 |  | 51.5 |  | 
